HIF act – HIF pathway transcriptional activators, primary screen, cell-based, U2OS HRE-luciferase, luminescence; U2OS HRE-luciferase reporter; normalized: DMSO 0%, desferrioxamine 100%; activation, % at 7.5 µM (by protocol); actives 0.32% (n = 300,000); AID 1910, 2009;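 active = mean activation of at least 10% of the iron chelator positive control signal, with at least half of replicates also reaching 10%; inconclusive = mean and replicate majority disagree about reaching 10%; inactive = mean and most replicates under 10%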
T cruzi repl – inhibitors of intracellular T. cruzi growth, primary screen, luminescence, NIH3T3 host cells; actives 1.4% (n = 300,000); T. cruzi beta-gal in NIH3T3, 90 h; inhibition, % (test concentration not listed);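 active = mean inhibition across valid replicates above about 55%, limit read from the data; inconclusive = mean below that limit but half or more replicates reach it; inactive = mean below it, under half of replicates reach it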;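 also: signal also drops with host cell toxicity which is not excluded here; 0% = plate median of DMSO wells and 100% = zero luminescence signal; higher percent means less beta-gal luminescence so fewer parasites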
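compound dosing = single 50 nL compound addition per well in DMSO | material = NIH/3T3 host cells with β-galactosidase reporter T. cruzi | input = 5,000 host fibroblasts per well | timing = ≥90 h infection period, 3 h prior cell attachment | read-out basis = percent inhibition of parasite-derived β-gal signal | detection = GalScreen β-gal luminescence, detergent lysis, 60 min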
Calb FLC – C. albicans growth inhibition with fluconazole, primary screen, CaCi-2 strain, Alamar Blue fluorescence | C. albicans CaCi-2 (fluconazole-resistant clinical isolate) + fluconazole, 48 h | growth inhibition, % (concentration not given with the values) | actives 0.57% (n = 300,000);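 active = growth inhibition above about 58% in most replicates, limit read from the data, passing the limit was not always enough; inconclusive = exactly half the replicates above a set limit; inactive = most replicates below a set limit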;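 also: all wells also contain fluconazole at 8 µg/ml as a sub-toxic cotreatment; 0% = median of DMSO wells and 100% = median of geldanamycin control wells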
HSF-1 act – HSF-1 activators, primary screen, NIH3T3-HGL cells, MG132 stress, luminescence, single point | NIH3T3-HGL HSF-1 luciferase reporter, 8 h; 100% = twice DMSO control signal | actives 1.7% (n = 300,000) | activation, % at 9 µM;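 active = mean replicate activation of at least 50% with a set share of replicates each reaching 50%; inconclusive = only one of those two conditions met; inactive = mean below 50% and too few replicates reaching it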;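 also: 0% = median of the neutral control wells and 100% = twice that signal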
HSF1 inhib – HSF1 inhibitors in luciferase reporter cells, primary screen, cell-based, NIH3T3, luminescence. NIH3T3-HGL HSE-luciferase, MG132-induced, luminescence 8 h; active compounds read low. AID 2098, 2009. actives 0.77% (n = 300,000). activity change, negative = inhibition, % at 7.5 µM (by protocol);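 active = more than half of replicate wells show activity change below -50%, luminescence cut by over half; inconclusive = some wells, but at most half, below -50%; inactive = no replicate well below -50%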;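 also: luciferase reports HSF-1 transcriptional activity via heat shock element; 0% = median of DMSO wells and -100% = zero luminescence signal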
The depositor's hits bear a star. Compounds with a hit are over-represented: about 4.4% of the library has one in this group of screens.

Results for CCN(c1ccccc1)S(=O)(=O)c1ccc(C(=O)Nc2nnc(C3CC3)o2)cc1 ?
HIF act: -0.3; T cruzi repl: 71.8*; Calb FLC: 78.6*; HSF-1 act: 14.9; HSF1 inhib: -7.6

What do the screens show for `COc1ccc(C(=O)C(CN2CCOCC2)c2ccccc2)cc1` (stereo not given)?
HIF act: 0.6; T cruzi repl: 29.5; Calb FLC: 3.4; HSF-1 act: -4.0; HSF1 inhib: 2.7

Results for Cc1ccc(NC(=S)NC2CC3CCC(C2)N3Cc2ccco2)cc1C (stereo not given) ?
HIF act: -0.1; T cruzi repl: 0.3; Calb FLC: -12.3; HSF-1 act: -87.4; HSF1 inhib: -83.9*

Results for O=C1c2ccccc2S(=O)(=O)N1CC1CC(c2ccccc2)=NO1 (stereo not given) ?
HIF act: 2.3; T cruzi repl: 6.4; Calb FLC: -16.5

Results for CCOC(=O)C1CCCN(C(=O)c2ccc(Cl)c(S(=O)(=O)N3CCCCC3)c2)C1 (stereo not given) ?
HIF act: 0.0; T cruzi repl: 17.0; Calb FLC: 10.2; HSF-1 act: 79.1*; HSF1 inhib: 24.1

How did CC(=O)Nc1ccc(Cc2ccncc2)cc1 do in these assays?
HIF act: 0.5; T cruzi repl: -10.1; Calb FLC: 3.2; HSF-1 act: -76.4; HSF1 inhib: -68.7*

How did COc1ccccc1CN(Cc1cccnc1)S(=O)(=O)c1ccc(-n2cnnn2)c(OC)c1 do in these assays?
HIF act: -0.4; T cruzi repl: 34.6; Calb FLC: 0.3; HSF-1 act: -7.0; HSF1 inhib: -2.0

How did O=c1cc2oc3cc(O)c(O)cc3c(-c3ccccc3[N+](=O)[O-])c-2cc1O do in these assays?
HIF act: -5.3; T cruzi repl: -27.0; Calb FLC: 88.1*; HSF-1 act: -17.9; HSF1 inhib: -9.5

What do the screens show for `CCc1nnc(NC(=O)CC23CC4CC(CC(Br)(C4)C2)C3)s1`?
HIF act: 0.0; T cruzi repl: -0.3; Calb FLC: -1.0; HSF-1 act: 57.9*; HSF1 inhib: 21.5

Results for O=C(NCc1ccc(F)cc1)C(C(=O)NCc1ccc(F)cc1)c1ncc(C(F)(F)F)cc1Cl ?
HIF act: 0.2; T cruzi repl: -1.8; Calb FLC: 12.8; HSF-1 act: 0.1; HSF1 inhib: 4.4

Results for O=c1c(Cc2c(F)cccc2Cl)c(O)ccn1C1CC1 ?
HIF act: 0.4; T cruzi repl: 2.4; Calb FLC: -19.7; HSF-1 act: 2.2; HSF1 inhib: -0.6

What do the screens show for `Cc1ccc(Cn2ncc(Cl)c(Cl)c2=O)cc1`?
HIF act: -0.3; T cruzi repl: -6.4; Calb FLC: -11.6; HSF-1 act: 37.0; HSF1 inhib: 25.7

What do the screens show for `O=C(/C=C/c1ccncc1)c1cc(Cl)ccc1O`?
HIF act: 0.8; T cruzi repl: 65.9*; Calb FLC: -8.3; HSF-1 act: 59.1*; HSF1 inhib: 24.5

Results for O=C(CSc1nncs1)NCCCc1ccccc1 ?
HIF act: -0.1; T cruzi repl: -5.9; Calb FLC: -13.7; HSF-1 act: 3.6; HSF1 inhib: 8.2

Results for CN(C)C(=C(C#N)C#N)N1CCN(c2ccc(Cl)cc2)CC1 ?
HIF act: -0.1; T cruzi repl: -0.5; Calb FLC: -0.2; HSF-1 act: -7.6; HSF1 inhib: -11.2

What do the screens show for `CC[n+]1c(/C=C2\C=C(C)CC(C)(C)C2)sc2ccccc21`?
HIF act: 1.2; T cruzi repl: 45.8; Calb FLC: -11.2; HSF-1 act: 85.1*; HSF1 inhib: 66.6

How did C=CCNC(=O)c1ccc2c(=O)n(CCCN3CCCC3=O)c(=S)[nH]c2c1 do in these assays?
HIF act: -0.4; T cruzi repl: -19.9; Calb FLC: -6.2; HSF-1 act: -12.7; HSF1 inhib: -2.5

What do the screens show for `O=C(Cn1ncc2c1-c1ccccc1OC2)N1CCc2ccccc21`?
HIF act: -0.1; T cruzi repl: 0.4; Calb FLC: 9.0; HSF-1 act: -5.4; HSF1 inhib: 5.8

Results for CCN(CC)CCN(C(=O)CCS(=O)(=O)c1ccccc1)c1nc2cc3c(cc2s1)OCO3 ?
HIF act: 0.4; T cruzi repl: 59.5*; Calb FLC: 8.0; HSF-1 act: -0.6; HSF1 inhib: 1.2

Results for Cc1ccc(S(=O)(=O)NCCn2cnc([N+](=O)[O-])n2)cc1 ?
HIF act: -0.6; T cruzi repl: 59.8*; Calb FLC: -0.1; HSF-1 act: -15.6; HSF1 inhib: -2.8

How did O=c1c2ccccc2nc(SCc2cc([N+](=O)[O-])cc3c2OCOC3)n1-c1ccccc1 do in these assays?
HIF act: 0.0; T cruzi repl: -12.0; Calb FLC: 11.9; HSF-1 act: -15.6; HSF1 inhib: -9.0

What do the screens show for `COc1ccc(-c2nc(C#N)c(N3CCN(C(=O)c4ccco4)CC3)o2)cc1OC`?
HIF act: 11.1*; T cruzi repl: 2.0; Calb FLC: 0.0; HSF-1 act: -2.8; HSF1 inhib: -7.8

Results for COc1ccccc1Nc1nc(NCC2CCCO2)c2ccccc2n1 (stereo not given) ?
HIF act: -0.8; T cruzi repl: 64.3*; Calb FLC: -3.6; HSF-1 act: 1.7; HSF1 inhib: 6.3

Results for O=C(Nc1nc(=O)n(C(=O)c2cccc(C(F)(F)F)c2)s1)c1ccccc1 ?
HIF act: -0.4; T cruzi repl: -14.9; Calb FLC: -12.2; HSF-1 act: -18.2; HSF1 inhib: -5.5

How did CC(C)Cn1c([N+](=O)[O-])nc2c1c(=O)[nH]c(=O)n2C do in these assays?
HIF act: -0.3; T cruzi repl: -2.1; Calb FLC: -6.2; HSF-1 act: -5.8; HSF1 inhib: 16.4

Results for CCNc1ccc(S(=O)(=O)N(C)C)cc1NCC(=O)Nc1ccccc1Br ?
HIF act: -0.2; T cruzi repl: -4.3; Calb FLC: 3.5; HSF-1 act: 115.4*; HSF1 inhib: 54.6

Results for CCCCN1C(=O)C(=O)NC[C@@H]1CCCCN ?
HIF act: -0.6; T cruzi repl: -0.5; Calb FLC: -13.7; HSF-1 act: -6.9; HSF1 inhib: -0.6

How did Nc1ncnc2c1ncn2[C@@H]1O[C@H](CO)C[C@@H]1O do in these assays?
HIF act: -0.1; T cruzi repl: 60.8*; Calb FLC: 41.5; HSF-1 act: -17.1; HSF1 inhib: -8.8

How did Cc1ccc(NC(=O)CN2C(=O)NC3(CCCC3)C2=O)c(Cl)c1 do in these assays?
HIF act: -19.1; T cruzi repl: -4.5; Calb FLC: 2.6; HSF-1 act: -86.8; HSF1 inhib: -83.8*

Results for Cc1c(-n2cc(C(=O)c3ccccc3O)cc(C#N)c2=O)c(=O)n(-c2ccccc2)n1C ?
HIF act: 0.2; T cruzi repl: -0.7; Calb FLC: 14.1; HSF-1 act: 109.5*; HSF1 inhib: 72.2

Results for COCCn1c(=NC(=O)c2ccc(S(=O)(=O)N3CCCc4ccccc43)cc2)sc2cc(S(C)(=O)=O)ccc21 ?
HIF act: 105.1*; T cruzi repl: 34.7; Calb FLC: 1.9; HSF-1 act: 6.8; HSF1 inhib: -13.3

Source: PubChem
